From ChEMBL document CHEMBL4251754, “Identification of a Potent Tryptophan-Based TRPM8 Antagonist With in Vivo Analgesic Activity” (J Med Chem, 2018)
Activity calls are given as the source filed them. The calls are words filed in the database; no cut-off is given here.

Tests used:
[1] = biological target: T1, Transient receptor potential cation channel subfamily M member 8 (Rattus norvegicus, UniProt Q8R455); experiment: Antagonist activity at rat TRPM8 expressed in HEK293 cells assessed as reduction in menthol-induced calcium flux incubated for 60 mins by Fluo-4 NW-dye based fluorimetric assay; assay type: cell-based
T1 sequence (Q8R455 whole entry): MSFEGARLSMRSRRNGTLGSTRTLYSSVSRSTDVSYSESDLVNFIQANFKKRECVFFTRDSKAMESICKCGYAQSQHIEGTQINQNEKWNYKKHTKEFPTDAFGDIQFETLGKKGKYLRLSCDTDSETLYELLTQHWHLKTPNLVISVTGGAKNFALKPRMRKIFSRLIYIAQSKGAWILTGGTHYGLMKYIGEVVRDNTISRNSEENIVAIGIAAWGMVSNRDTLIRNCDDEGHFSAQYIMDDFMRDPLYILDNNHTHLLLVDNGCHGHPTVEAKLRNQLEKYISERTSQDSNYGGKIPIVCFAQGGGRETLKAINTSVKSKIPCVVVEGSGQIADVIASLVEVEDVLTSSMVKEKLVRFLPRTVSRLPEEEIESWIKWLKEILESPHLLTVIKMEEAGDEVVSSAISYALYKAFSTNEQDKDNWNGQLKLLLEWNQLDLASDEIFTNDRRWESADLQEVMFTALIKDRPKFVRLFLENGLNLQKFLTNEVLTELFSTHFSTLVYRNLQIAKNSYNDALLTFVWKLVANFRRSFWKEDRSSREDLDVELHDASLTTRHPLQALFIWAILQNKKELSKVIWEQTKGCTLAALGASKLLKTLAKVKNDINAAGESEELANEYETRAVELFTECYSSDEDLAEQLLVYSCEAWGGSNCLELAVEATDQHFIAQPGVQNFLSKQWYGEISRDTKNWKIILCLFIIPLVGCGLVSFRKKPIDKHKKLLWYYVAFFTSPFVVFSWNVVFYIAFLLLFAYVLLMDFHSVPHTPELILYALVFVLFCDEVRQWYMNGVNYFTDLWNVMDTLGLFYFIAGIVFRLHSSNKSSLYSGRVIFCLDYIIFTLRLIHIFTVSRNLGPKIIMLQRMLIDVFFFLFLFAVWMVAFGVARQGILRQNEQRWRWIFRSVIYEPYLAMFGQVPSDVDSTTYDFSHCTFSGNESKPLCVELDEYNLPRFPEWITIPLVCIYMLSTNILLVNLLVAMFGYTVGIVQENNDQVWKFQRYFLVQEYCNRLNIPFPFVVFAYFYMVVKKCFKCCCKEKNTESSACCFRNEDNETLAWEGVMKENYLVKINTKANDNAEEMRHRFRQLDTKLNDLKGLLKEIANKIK
How it was run: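 HEK293 cells stably expressing rat TRPM8, seeded 2 days ahead, loaded with Fluo-4 NW containing 2.5 mM probenecid; compounds in DMSO, 60 min at 37 °C in darkness. Four baseline cycles, 100 μM menthol stimulation, 15 further cycles read (ex 485/em 535 nm). Normalized to menthol + 10 μM AMTB coexposure; DMSO controls.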

[2] = biological target: Transient receptor potential cation channel subfamily M member 8 (Rattus norvegicus) (UniProt Q8R455); experiment: Antagonist activity at rat TRPM8 expressed in HEK293 cells at 500 nM assessed as reduction in menthol-induced channel currents by whole cell patch clamp method; assay type: cell-based
Transient receptor potential cation channel subfamily M member 8 (Rattus norvegicus), sequence (Q8R455 whole entry, looked up): as the sequence (Q8R455 whole entry) above
How it was run: (§1)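 HEK293 cells transiently transfected with rat TRPM8 cDNA plus EGFP marker, recorded 24 h later by whole-cell patch clamp on EGFP-positive cells (3–5 MΩ pipettes). Extracellular (mM): 138 NaCl, 5.4 KCl, 2 CaCl2, 1 MgCl2, 10 glucose, 10 HEPES, pH 7.4. Currents evoked by 500 μM menthol, read at +80 and −80 mV; compound added during menthol exposure.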

[3] = biological target: Transient receptor potential cation channel subfamily M member 8 (Rattus norvegicus) (UniProt Q8R455); experiment: Reversible antagonist activity at rat TRPM8 expressed in HEK293 cells at 500 nM assessed as reduction in menthol-induced channel currents measured after drug wash out by whole cell patch clamp method; assay type: cell-based; how it was run: as §1
[4] = biological target: T1, Transient receptor potential cation channel subfamily M member 8; experiment: (§2) Antagonist activity at rat TRPM8 expressed in HEK293 cells assessed as reduction in menthol-induced channel currents by whole cell patch clamp method; assay type: cell-based
How it was run: (§3)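 HEK293 cells grown in DMEM/10% FBS, plated on poly-L-lysine coverslips, transiently transfected 24 h later with rat TRPM8 cDNA (3.6 μg) plus EGFP marker (total cDNA 4 μg). Whole-cell recordings 24 h post-transfection on EGFP-positive cells, 3–5 MΩ pipettes. Extracellular solution (mM): 138 NaCl, 5.4 KCl, 2 CaCl2, 1 MgCl2, 10 glucose, 10 HEPES, pH 7.4. Currents evoked by 500 μM menthol, monitored at +80 and −80 mV.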

[5] = biological target: Transient receptor potential cation channel subfamily M member 8 (Rattus norvegicus) (UniProt Q8R455); experiment: as §2; assay type: cell-based; how it was run: as §3
[6] = biological target: Transient receptor potential cation channel subfamily V member 1 (Mus musculus) (UniProt Q704Y3); experiment: Antagonist activity at mouse TRPV1 expressed in human SH-SY5Y cells assessed as inhibition of capsaicin induced calcium influx at 0.001 to 100 uM incubated for 60 mins by Fluo-4 NW-dye based fluorimetric assay; assay type: cell-based
Transient receptor potential cation channel subfamily V member 1 (Mus musculus), sequence (Q704Y3 whole entry): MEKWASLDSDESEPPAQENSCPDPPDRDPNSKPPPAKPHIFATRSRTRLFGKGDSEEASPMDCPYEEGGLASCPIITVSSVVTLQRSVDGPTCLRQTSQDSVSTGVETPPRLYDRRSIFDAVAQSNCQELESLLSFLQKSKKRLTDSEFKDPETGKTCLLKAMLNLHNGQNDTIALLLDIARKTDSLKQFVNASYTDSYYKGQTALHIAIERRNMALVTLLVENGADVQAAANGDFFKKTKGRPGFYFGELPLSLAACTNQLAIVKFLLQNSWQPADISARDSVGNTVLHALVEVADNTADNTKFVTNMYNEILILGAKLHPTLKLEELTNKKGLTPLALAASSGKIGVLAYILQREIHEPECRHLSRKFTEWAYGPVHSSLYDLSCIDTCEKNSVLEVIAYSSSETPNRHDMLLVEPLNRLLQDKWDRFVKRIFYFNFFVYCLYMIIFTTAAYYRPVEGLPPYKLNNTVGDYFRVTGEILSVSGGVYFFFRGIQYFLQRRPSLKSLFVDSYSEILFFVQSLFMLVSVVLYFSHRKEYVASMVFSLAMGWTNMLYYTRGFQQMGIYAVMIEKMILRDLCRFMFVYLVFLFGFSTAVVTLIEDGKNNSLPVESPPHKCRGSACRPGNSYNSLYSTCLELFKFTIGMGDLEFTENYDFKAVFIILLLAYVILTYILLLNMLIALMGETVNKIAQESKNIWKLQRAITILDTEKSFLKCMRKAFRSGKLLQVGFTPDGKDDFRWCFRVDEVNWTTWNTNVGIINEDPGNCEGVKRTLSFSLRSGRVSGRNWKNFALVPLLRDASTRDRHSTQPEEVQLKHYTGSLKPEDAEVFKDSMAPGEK
How it was run: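 SH-SY5Y cells stably expressing mouse TRPV1, seeded 2 days before, loaded with Fluo-4 NW plus 2.5 mM probenecid; compounds in DMSO added, 60 min at 37 °C in darkness. Four baseline cycles, then 10 μM capsaicin, recorded 15 more cycles (ex 485/em 535 nm). Signal normalized to capsaicin + 10 μM ruthenium red coexposure.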

Mus musculus [7] = experiment: Antinociceptive activity in C57Bl/6J mouse assessed as inhibition of icilin induced wet-dog shakes at 25 mg/kg, sc pretreated 1 hr before icillin addition and measured after 30 mins by wet-dog shakes assay; assay type: functional, organism-based
How it was run: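 Male C57 mice, 5 weeks, ~30 g, acclimatized 30 min on two consecutive days. Gabapentin in saline, 25 mg/kg s.c. 60 min before icilin (10 mg/kg i.p. in 20% DMSO/1% Tween 80). Wet-dog shakes counted over 30 min; mean ± SEM, n = 6; two-way ANOVA with Bonferroni.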

[8] = biological target: Transient receptor potential cation channel subfamily M member 8 (Homo sapiens, UniProt Q7Z2W7); experiment: Antagonist activity at TRPM8 (unknown origin) assessed as reduction in menthol-induced calcium influx
Transient receptor potential cation channel subfamily M member 8 (Homo sapiens, UniProt Q7Z2W7), sequence (Q7Z2W7 whole entry): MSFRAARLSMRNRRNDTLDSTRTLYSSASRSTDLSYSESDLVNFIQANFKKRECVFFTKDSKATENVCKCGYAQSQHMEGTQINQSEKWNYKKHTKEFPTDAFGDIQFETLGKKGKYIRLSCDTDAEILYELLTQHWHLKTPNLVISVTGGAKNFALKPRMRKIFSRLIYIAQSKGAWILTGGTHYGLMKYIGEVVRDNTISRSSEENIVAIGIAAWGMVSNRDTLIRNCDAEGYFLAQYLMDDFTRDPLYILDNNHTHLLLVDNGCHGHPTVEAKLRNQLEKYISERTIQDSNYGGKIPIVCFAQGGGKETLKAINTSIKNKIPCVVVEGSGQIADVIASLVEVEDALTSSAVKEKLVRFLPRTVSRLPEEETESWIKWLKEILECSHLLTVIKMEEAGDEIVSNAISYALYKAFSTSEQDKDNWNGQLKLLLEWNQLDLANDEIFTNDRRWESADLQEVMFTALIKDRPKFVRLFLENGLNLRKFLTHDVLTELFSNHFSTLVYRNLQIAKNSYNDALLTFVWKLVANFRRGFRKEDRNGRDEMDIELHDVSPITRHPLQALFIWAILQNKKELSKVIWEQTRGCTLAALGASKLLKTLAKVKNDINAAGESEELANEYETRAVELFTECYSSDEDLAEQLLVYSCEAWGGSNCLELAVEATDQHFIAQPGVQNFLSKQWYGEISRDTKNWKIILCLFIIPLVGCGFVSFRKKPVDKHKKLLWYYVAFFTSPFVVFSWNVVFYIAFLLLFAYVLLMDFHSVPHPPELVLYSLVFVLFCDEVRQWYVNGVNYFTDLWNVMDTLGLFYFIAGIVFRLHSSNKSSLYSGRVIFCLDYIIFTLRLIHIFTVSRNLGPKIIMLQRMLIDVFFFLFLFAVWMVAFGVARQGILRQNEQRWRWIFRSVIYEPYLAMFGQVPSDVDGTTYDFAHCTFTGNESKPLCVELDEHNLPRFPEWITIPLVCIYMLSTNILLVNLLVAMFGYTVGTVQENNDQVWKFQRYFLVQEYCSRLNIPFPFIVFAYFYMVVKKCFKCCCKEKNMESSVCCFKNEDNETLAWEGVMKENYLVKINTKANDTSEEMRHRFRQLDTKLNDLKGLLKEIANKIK
How it was run: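 HEK293 cells stably expressing rat TRPM8, seeded 2 days ahead, loaded with Fluo-4 NW plus 2.5 mM probenecid. Compounds in DMSO preincubated 60 min at 37 °C in the dark. Four baseline cycles, then stimulation with 100 μM menthol and 15 further read cycles (ex 485, em 535 nm). Signal normalized to menthol + 10 μM AMTB coexposure. DMSO vehicle controls.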

[9] = Apparent permeability of the compound in 0.01 M phosphate buffer at pH 7.4 at 0.5 mM after 24 hrs by PAMPA; assay type: ADME
How it was run: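 Donor at 0.5 mM, diluted from 10 mM DMSO stock into 0.01 M phosphate buffer pH 7.4. Filter coated with 1% phosphatidylcholine in dodecane; acceptor is 5% DMSO in phosphate buffer. Incubated 24 h at room temperature with gentle shaking. Acceptor analysed by HPLC-UV at 220 nm against no-membrane references. Papp from Faller-modified Sugano equation; triplicate, with propranolol and furosemide as references.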

Mus musculus [10] = experiment: Antinociceptive activity in sc dosed C57/BL6 mouse assessed as inhibition of oxaliplatin induced cold allodynia administered as single dose injected into plantar surface of right hind paw on day 7 post oxaliplatin treatment and measured after 15 to 30 mins by acetone drop method; assay type: functional, organism-based
How it was run: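 Male C57 mice, 5 weeks, ~30 g. Oxaliplatin 6 mg/kg given on days 1, 3 and 5, with saline and 5% mannitol i.p.; tested on day 7. Antagonist stock in DMSO, diluted in saline, 0.1–1 μg injected in 25 μL into the plantar surface of the right hind paw. Acetone drop test after ~30 min habituation; paw sampled twice (~5 min apart) and averaged.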

[11] = Chemical stability of compound in phosphate buffer at pH 7.4 after 15 to 60 mins by HPLC analysis; assay type: physicochemical
How it was run: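 DMSO stock (10 mg/mL) diluted 1:100 in phosphate buffer and stirred at 37 °C. At 15, 30 and 60 min, extracted with dichloromethane (1:1), dried under nitrogen, reconstituted in methanol and filtered. Analysed by C18 HPLC with a 0.1% TFA water/acetonitrile gradient (5–90% B over 7 min), 0.5 mL/min, 220 nm detection. Triplicate.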

[12] = Drug metabolism in mouse serum assessed as (S)-2-(Dibenzylamino)-3-(1H-indol-3-yl)propanoic Acid formation after 15 to 60 mins by HPLC analysis; assay type: ADME, cell-free
How it was run: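 DMSO stock diluted 1:1000 in mouse serum (from retro-orbital blood) and stirred at 37 °C. Samples taken at 15, 30 and 60 min, extracted with dichloromethane, then analysed by C18 HPLC (0.1% TFA water/acetonitrile gradient, 220 nm) for parent and acid metabolite. Blank serum checked for interfering peaks; acetylsalicylic acid used to verify hydrolytic activity. Triplicate.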

Mus musculus [13] = experiment: Antinociceptive activity in sc dosed C57Bl/6J mouse assessed as inhibition of icilin induced wet-dog shakes pretreated 30 mins before icillin addition and measured after 30 mins by wet-dog shakes assay; assay type: functional, organism-based
How it was run: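 Male C57 mice, 5 weeks, ~30 g, acclimatized 30 min on two consecutive days. Compound (1, 10, 30 mg/kg; DMSO stock diluted in saline) or vehicle given s.c. 30 min before icilin 10 mg/kg i.p. (in 20% DMSO/1% Tween 80 in water). Gabapentin 25 mg/kg s.c. given 60 min before icilin. Wet-dog shakes counted over 30 min. Mean ± SEM, n = 6; two-way ANOVA with Bonferroni test.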

[14] = biological target: Transient receptor potential cation channel subfamily M member 8 (Rattus norvegicus) (UniProt Q8R455); experiment: Reversible antagonist activity at rat TRPM8 expressed in HEK293 cells at 100 nM assessed as reduction in menthol-induced channel currents measured after drug wash out by whole cell patch clamp method; assay type: cell-based
[15] = biological target: Transient receptor potential cation channel subfamily M member 8 (Rattus norvegicus) (UniProt Q8R455); experiment: Antagonist activity at rat TRPM8 expressed in HEK293 cells at 100 nM assessed as reduction in menthol-induced channel currents by whole cell patch clamp method; assay type: cell-based
Mus musculus [16] = experiment: Antinociceptive activity in C57Bl/6J mouse assessed as inhibition of icilin induced wet-dog shakes at 30 mg/kg, sc pretreated 30 mins before icillin addition and measured after 30 mins by wet-dog shakes assay; assay type: functional
How it was run: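 Male C57 mice, 5 weeks, ~30 g, acclimatized 30 min on two consecutive days. Compound (DMSO stock diluted in saline) given s.c. at 1, 10 or 30 mg/kg 30 min before icilin 10 mg/kg i.p. (20% DMSO/1% Tween 80). Wet-dog shakes counted over 30 min; mean ± SEM, n = 6; two-way ANOVA, Bonferroni.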

SMILES: c1ccc(COc2ccc3[nH]cc(CCN(Cc4ccccc4)Cc4ccccc4)c3c2)cc1
- IC50 [1]: 1900 nM

SMILES: O=[N+]([O-])c1ccc(Sc2[nH]c3ccccc3c2CCN(Cc2ccccc2)Cc2ccccc2)c([N+](=O)[O-])c1
- IC50 [1]: 2200 nM

SMILES: O=[N+]([O-])c1ccc(CN(CCc2c[nH]c3ccccc23)Cc2ccccc2)cc1
- IC50 [1]: 3000 nM

SMILES: c1ccc(CN(CCc2c[nH]c3ccccc23)Cc2ccccc2)cc1
- IC50 [1]: 3200 nM

SMILES: Cc1cccc(COc2ccccc2C(=O)N(CCCN)Cc2cccs2)c1
- IC50 [1]: 6500 nM

SMILES: c1ccc(CN(CCc2c[nH]c3ccccc23)CC2CCCCC2)cc1
- inhibition [2]: Active
- inhibition [3]: Active
- IC50 [4]: 3.5 nM
- inhibition [5]: Dose-dependent effect
- inhibition [6]: inactive
- IC50 [1]: 600 nM

SMILES: O=[N+]([O-])c1ccc(CN2CCc3c([nH]c4ccccc34)C2c2ccccc2)cc1 (racemic)
- IC50 [1]: 3300 nM

SMILES: NCC1(CC(=O)O)CCCCC1
- inhibition (Mus musculus [7]): Active

SMILES: CC(C)(C)c1ccc(NC(=O)N2CCN(c3ncccc3Cl)CC2)cc1
- IC50 [8]: 475 nM

SMILES: O=C(O)c1ccc(CN2CCc3c([nH]c4ccccc34)C2c2ccccc2)cc1 (racemic)
- IC50 [1]: > 100000 nM

SMILES: O=C(CN1CCc2c([nH]c3ccccc23)C1c1ccccc1)c1ccccc1 (racemic)
- IC50 [1]: 1600 nM

SMILES: O=C(O)[C@H](Cc1c[nH]c2ccccc12)N(Cc1ccccc1)Cc1ccccc1
- Papp at 24 h, 500 µM [9]: 3.17 ×10⁻⁶ cm/s
- IC50 [1]: 8200 nM

SMILES: COC(=O)[C@H](Cc1c[nH]c2ccccc12)N(Cc1ccccc1)Cc1ccccc1
- inhibition (Mus musculus [10]): Dose-dependent effect
- Stability [11]: Stable
- Papp at 24 h, 500 µM [9]: 0.97 ×10⁻⁶ cm/s
- IC50 [4]: 0.2 nM
- inhibition [5]: Dose-dependent effect
- Drug metabolism [12]: Metabolite_Detected
- inhibition (Mus musculus [13]): Dose-dependent effect
- inhibition [14]: Active
- inhibition [15]: Active
- inhibition [6]: inactive
- inhibition in vivo at 30 mg/kg (Mus musculus [16]): 63%
- IC50 [1]: 40 nM

SMILES: COC(=O)[C@@H](Cc1c[nH]c2ccccc12)N(Cc1ccccc1)Cc1ccccc1
- IC50 [4]: 865 nM

SMILES: Cn1cc(CCN(Cc2ccccc2)Cc2ccccc2)c2ccccc21
- IC50 [1]: 3300 nM

SMILES: c1cc2c3c(cccc3c1)CN(CCc1c[nH]c3ccccc13)C2
- IC50 [1]: 11800 nM
